Test [1] deals with T1, Cathepsin K (Homo sapiens, UniProt P43235).
T1 sequence (P43235 whole entry): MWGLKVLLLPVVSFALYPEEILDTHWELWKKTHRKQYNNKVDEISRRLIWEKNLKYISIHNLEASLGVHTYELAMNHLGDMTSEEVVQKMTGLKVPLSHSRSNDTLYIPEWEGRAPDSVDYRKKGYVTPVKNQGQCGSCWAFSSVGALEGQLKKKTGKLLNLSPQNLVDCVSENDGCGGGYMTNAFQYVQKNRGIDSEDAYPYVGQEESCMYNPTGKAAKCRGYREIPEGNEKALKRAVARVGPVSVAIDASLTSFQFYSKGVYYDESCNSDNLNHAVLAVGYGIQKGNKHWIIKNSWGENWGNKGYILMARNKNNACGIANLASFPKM
Description: In vitro inhibition of human Cathepsin K. The following applies: read-out: Ki app.

For a further test, the target named is Cathepsin B (Homo sapiens, UniProt P07858). Description: Inhibitory activity tested against human Cathepsin B. The conditions noted are these: read-out: Ki app. The gist of the method: (§1)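 Fluorogenic AMC-substrate assay in 100 mM acetate, 20 mM cysteine, 5 mM EDTA, pH 5.5, with 10% final DMSO. […] Apparent Ki values were determined.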
A further test addresses Cathepsin S (Homo sapiens, UniProt P25774). Description: Inhibition of human Cathepsin S. The conditions noted are these: read-out: Ki app. The gist of the method: as §1
The next test has as its target Procathepsin L (Homo sapiens, UniProt P07711). The experiment in a line: Inhibition of human Cathepsin L. The following applies: read-out: Ki app.
For test [2], the target named is T1, Cathepsin K. The experiment in a line: (§2) Inhibitory activity tested against human Cathepsin K.
Test [3] addresses T2, Cathepsin K (Homo sapiens) (UniProt P43235).
T2 sequence (whole entry): T1 sequence (P43235 whole entry)
The test is described as §2.

Some results are limits rather than exact numbers.

Sequence of Procathepsin L (P07711 whole entry): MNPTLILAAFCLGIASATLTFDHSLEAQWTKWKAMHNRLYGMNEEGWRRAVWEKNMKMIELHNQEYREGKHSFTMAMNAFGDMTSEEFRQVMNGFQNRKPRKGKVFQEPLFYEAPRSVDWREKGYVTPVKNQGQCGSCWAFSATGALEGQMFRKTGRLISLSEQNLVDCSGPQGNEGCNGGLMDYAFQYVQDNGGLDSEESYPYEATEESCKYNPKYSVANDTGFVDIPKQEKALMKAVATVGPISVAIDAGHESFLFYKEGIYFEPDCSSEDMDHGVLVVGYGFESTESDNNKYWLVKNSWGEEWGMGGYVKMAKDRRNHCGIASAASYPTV
Sequence of Cathepsin S (P25774 whole entry): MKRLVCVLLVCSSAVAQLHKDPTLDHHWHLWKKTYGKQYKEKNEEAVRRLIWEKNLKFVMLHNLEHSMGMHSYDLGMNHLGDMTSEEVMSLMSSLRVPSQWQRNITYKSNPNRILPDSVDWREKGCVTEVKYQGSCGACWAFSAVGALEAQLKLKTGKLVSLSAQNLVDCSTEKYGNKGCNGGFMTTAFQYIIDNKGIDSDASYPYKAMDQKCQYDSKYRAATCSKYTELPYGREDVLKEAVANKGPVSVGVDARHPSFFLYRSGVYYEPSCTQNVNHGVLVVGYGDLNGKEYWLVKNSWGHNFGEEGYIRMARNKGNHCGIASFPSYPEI

Turning to `CC(=O)N1CCC(NC(=O)[C@H](CC(C)C)NC(=O)OCc2ccccc2)C(=O)C1` (stereo not given in full), the Ki on Cathepsin K [1] was 0.23 µM.
`CC(C)C[C@H](NC(=O)OCc1ccccc1)C(=O)NC1CCOCC1=O` (stereo not given in full): the Ki is 0.15 µM at Cathepsin K [1], > 10 µM at Cathepsin B and 0.53 µM at Cathepsin S.
On to `CC(C)C[C@H](NC(=O)OCc1ccccc1)C(=O)NC1CCOCC1O` (stereo not given in full), for which the Ki on Procathepsin L, on Cathepsin K [1] and at Cathepsin S was > 1 µM throughout.
Turning to `CC(C)C[C@H](NC(=O)OCc1ccccc1)C(=O)NC1CCCC1=O` (stereo not given in full), the Ki on Procathepsin L, at Cathepsin K [1], on Cathepsin B and on Cathepsin S was > 10 µM in each case.
Regarding `CC(C)C[C@H](NC(=O)OCc1ccccc1)C(=O)NC1CCN(C(=O)[C@H](CC(C)C)NC(=O)OCc2ccccc2)CC1=O` (stereo not given in full), on Cathepsin S, the Ki was determined as 0.008 µM.
Consider `CC(C)C[C@H](NC(=O)OCc1ccccc1)C(=O)NC1COCC1O` (stereo not given in full), for which the Ki at Procathepsin L, at Cathepsin K [1] and on Cathepsin S was > 1 µM each time.
Take `COCC(=O)[C@H](C)NC(=O)[C@H](CC(C)C)NC(=O)OCc1ccccc1`: at Cathepsin B, the Ki was > 1 µM.
As for `COCC(=O)[C@H](CC(C)C)NC(=O)[C@H](CC(C)C)NC(=O)OCc1ccccc1`, the Ki at Cathepsin K [2] amounted to 0.08 µM.
Consider `CCCOC[C@@H](O)[C@H](CC(C)C)NC(=O)[C@H](CC(C)C)NC(=O)OCc1ccccc1`, for which, in test [3], the K inact/I is 4100 M⁻¹ s⁻¹.
On to `CC(C)C[C@@H](CN1CC(=O)C(NC(=O)[C@H](CC(C)C)NC(=O)c2ccc3cccnc3c2)C1)NC(=O)OCc1ccccc1` (stereo not given in full), for which the Ki at Cathepsin K [1] was 0.0016 µM; on Cathepsin B, 0.046 µM.
In the case of `CC(=O)N1CC(=O)C(NC(=O)[C@H](CC(C)C)NC(=O)OCc2ccccc2)C1` (stereo not given in full), the Ki on Procathepsin L amounted to 0.58 µM; on Cathepsin K [1], 0.25 µM; at Cathepsin S it was 0.48 µM.
For `CC(C)C[C@H](NC(=O)OCc1ccccc1)C(=O)NC1COCC1=O` (stereo not given in full), the Ki at Procathepsin L was 2.6 µM; on Cathepsin B, > 10 µM; on Cathepsin S, 0.31 µM.
With `CC(C)C[C@H](NC(=O)OCc1ccccc1)C(=O)NC1CCCCC1=O` (stereo not given in full), the Ki on Procathepsin L, on Cathepsin K [1], on Cathepsin B and on Cathepsin S was > 10 µM in each case.
As for `CC(C)C[C@@H](C(=O)NC1CN(C(=O)[C@H](CC(C)C)N(C)C(=O)OCc2ccccc2)CC1=O)N(C)C(=O)OCc1ccccc1` (stereo not given in full), the figures for the Ki at Cathepsin K [1], on Cathepsin B and on Cathepsin S were 0.18 µM, 2.6 µM and 0.051 µM, respectively.
For `CC(C)C[C@H](NC(=O)OCc1ccccc1)C(=O)NC1CCN(C(=O)[C@H](CC(C)C)N(C)C(=O)OCc2ccccc2)CC1=O` (stereo not given in full), the Ki on Cathepsin K [1] came to 0.0019 µM.
Consider `CC(C)C[C@H](NC(=O)c1cc2ccccc2s1)C(=O)NC1CCOCC1=O` (stereo not given in full), for which the Ki at Cathepsin K [2] turned out to be 0.011 µM.
In the case of `CN[C@@H](CC(C)C)C(=O)N1CC(=O)[C@@H](NC(=O)[C@H](CC(C)C)NC(=O)OCc2ccccc2)C1`, the Ki turned out to be 0.4 µM at Procathepsin L, 0.077 µM on Cathepsin K [1], 7.3 µM at Cathepsin B and 0.29 µM at Cathepsin S.
Take `CC(C)C[C@H](NC(=O)c1ccc2ccccc2n1)C(=O)NC1COCC1=O` (stereo not given in full): the Ki at Procathepsin L was found to be 0.25 µM; on Cathepsin B, 7.8 µM; at Cathepsin S it was 1.1 µM.
As for `CC(C)C[C@H](NC(=O)OCc1ccccc1)C(=O)NC1CN(C(=O)[C@H](CC(C)C)NC(=O)OCc2ccccc2)CC1=O` (stereo not given in full), the Ki on Cathepsin S amounted to 0.09 µM.
With `CC(C)C[C@H](NC(=O)OCc1ccccc1)C(=O)NC1CN(C(=O)[C@H](CC(C)C)N(C)C(=O)OCc2ccccc2)CC1=O` (stereo not given in full), at Cathepsin K [1], the Ki is 0.0006 µM.
Compound `CC(C)C[C@H](NC(=O)c1cc2ccccc2s1)C(=O)NC1COCCC1=O` (stereo not given in full) came in with a Ki on Cathepsin K [2] of 0.56 µM.

The values above are taken from ChEMBL document CHEMBL1134358, “Cyclic ketone inhibitors of the cysteine protease cathepsin K” (J Med Chem, 2001).
